# Experimental data: publication PMC8364871 (Clinical cancer research : an official journal of the …, 2021)
# Experiments:
# SOX11-DNA interaction = target: T1, SOX11-DNA interaction (Homo sapiens, UniProt P35716); experiment: Fluorescence anisotropy; format: biochemical; details: 20 μM of compound
# T1 sequence (P35716 49-117 limits assumed): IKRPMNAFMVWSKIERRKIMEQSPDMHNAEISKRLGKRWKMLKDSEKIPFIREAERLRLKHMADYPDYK
# Procedure, shortened: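 Fluorescence anisotropy read at fluorescein excitation/emission wavelengths to follow SOX11–DNA binding in the presence of test compound. Unlabeled DNA served as the competitive positive control. Read-out: percent inhibition of DNA binding.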
# MCL cell lines = experiment: Activity in MCL cell lines; format: cell-based, human
# [1] = test system: DNA (topoisomerase I relaxation of supercoiled plasmid DNA); experiment: Topoisomerase-based DNA unwinding assay; format: biochemical; details: 20 μM
# [2] = test system: pBTK in JeKo-1, Z-138, Mino and JVM-2; experiment: PhosphoFlow pBTK-Y223, all four MCL cell lines; format: cell-based, human; details: 24 hours; 1 μM and 10 μM Ibrutinib (Figure 5B)
# MCL patients = details: cited from earlier work; for duration of response: MCL patients
# (His)6-SOX11-DBD = target: T2, (His)6-SOX11-DBD (Homo sapiens, UniProt P35716); experiment: Surface plasmon resonance binding to immobilized SOX11-DBD; details: 25 °C
# T2 sequence (P35716 49-117 limits assumed): T1 sequence (P35716 49-117 limits assumed)
# SOX11 DBD = details: cited from earlier work
smiles,measurement,setting,value
Cc1cc2nc3c(=O)[nH]c(=O)nc-3n(C[C@H](O)[C@H](O)[C@H](O)COP(=O)(O)OP(=O)(O)OC[C@H]3O[C@@H](n4cnc5c(N)ncnc54)[C@H](O)[C@@H]3O)c2cc1C [Flavitan],inhibition of DNA binding,SOX11-DNA interaction,> 50%
same,activity in MCL cell lines,MCL cell lines,inactivity in MCL cell lines
C=CC(=O)N1CCC[C@@H](n2nc(-c3ccc(Oc4ccccc4)cc3)c3c(N)ncnc32)C1 [Ibrutinib],direct DNA binding / interference with DNA unwinding activity of topoisomerase I,[1],do not directly bind DNA
same,pBTK level in all four cell lines,[2],reduced pBTK level in all four cell lines
same,duration of response,MCL patients,17.5 months
same,overall response rate,MCL patients; relapsed MCL patients,60%
CC1(C)CCC(CN2CCN(c3ccc(C(=O)NS(=O)(=O)c4ccc(NCC5CCOCC5)c([N+](=O)[O-])c4)c(Oc4cnc5[nH]ccc5c4)c3)CC2)=C(c2ccc(Cl)cc2)C1 [Venetoclax],duration of response,MCL patients,14 months
O=C(O)c1c(O)cccc1CCc1ccc2ccccc2c1 [Sm4],binding affinity to SOX11-DBD (SPR),(His)6-SOX11-DBD,displayed expected affinities
same,concentration inhibiting SOX11 DBD,SOX11 DBD,sub-millimolar concentrations
